Source: PubChem
Compounds with a hit are over-represented: about 7.9% of the library has one in this group of screens.
SF1 activator: activators of human SF-1, primary screen, cell-based, CHO-K1, Gal4-SF-1 LBD, luciferase luminescence | CHO-K1 Gal4-SF-1 LBD luciferase reporter; % increase over DMSO SF-1-specific signal | Steroidogenic factor 1 (Homo sapiens), Q13285 | 1.9% of 65,000 active | activation, % at 10 µM;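 active means activation above the mean activation of all tested compounds plus 3 SD, cut at about 50% in these data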
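System: CHO-K1 cells with Gal4–hSF-1 LBD chimera plus Gal4-driven luciferase; quantity: 4,000 CHO-K1 cells per well; compound: one dose, 10 µM compound, 1% DMSO; times: 20 h compound treatment, 37 °C; measured by: SteadyLite luciferase luminescence; read-out: percent activation versus DMSO; benchmarks: DMSO and mock-transfected background; replicates: one test per compound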
HEK293 NFkB inh: inhibitors of PMA/ionomycin-induced NF-kB reporter, primary screen, antigen receptor NF-kB inhibitor project, cell-based, HEK-293 luciferase reporter, luminescence | HEK-293 NF-kB luciferase reporter | inhibition, % at 3 µM | 0.21% of 62,000 active | AID 465, 2006;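 active means inhibition above the mean of all tested compounds plus 3 SD, cut at about 40% in these data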
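Timing: 1 h pretreatment, 16 h stimulation, 37 °C; system: HEK-293 cells with stable firefly luciferase reporter driven by four HIV NF-kB elements; doses: 3 µM once, 0.30% DMSO; measured by: luciferase luminescence; control set: DMSO and 10 µM reference inhibitor; repeats: single test; reagent: PMA plus ionomycin mix as NF-kB-activating stimulus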
JNK3 inh: JNK3 kinase activity inhibitors, primary screen, biochemical, human, purified enzyme. Mitogen-activated protein kinase 10 (Homo sapiens), P53779. HTS. inhibition, % at 8 µM. 0.61% of 60,000 active. AID 746, 2007; in the data active means inhibition above about 17%
D1 allo mod: D1 CRE-luciferase signal change, two-sided – cell-based, HEK293 D1, dopamine EC30, D1 allosteric modulator project, primary screen; D(1A) dopamine receptor (Homo sapiens), P21728; dopamine EC30 potentiation; actives deviate in either direction; B-score at 10 µM; 5.9% of 58,000 active; AID 641, 2007;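 active means luminescence count or its row- and column-corrected plate score outside the 99.7% band of the plate's sample wells, on either side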
Target sequence (P21728 whole entry, looked up): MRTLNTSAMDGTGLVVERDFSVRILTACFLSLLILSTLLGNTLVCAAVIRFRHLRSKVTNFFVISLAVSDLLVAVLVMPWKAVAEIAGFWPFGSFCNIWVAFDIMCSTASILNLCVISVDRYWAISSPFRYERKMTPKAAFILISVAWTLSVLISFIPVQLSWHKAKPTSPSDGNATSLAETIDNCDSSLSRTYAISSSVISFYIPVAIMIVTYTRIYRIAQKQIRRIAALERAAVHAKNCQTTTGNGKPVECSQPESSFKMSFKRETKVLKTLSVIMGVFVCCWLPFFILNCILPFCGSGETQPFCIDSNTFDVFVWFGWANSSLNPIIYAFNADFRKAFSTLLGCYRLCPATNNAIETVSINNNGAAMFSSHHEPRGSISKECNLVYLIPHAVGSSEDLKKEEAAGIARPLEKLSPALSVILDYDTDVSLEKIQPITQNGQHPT
RORA act: activators of orphan receptor RORA, primary screen, cell-based, luminescence. CHO-K1 Gal4-RORA LBD luciferase reporter; percent increase over mock-subtracted basal signal. Nuclear receptor ROR-alpha (Homo sapiens), P35398. activation, % at 10 µM. 1.5% of 65,000 active. AID 560, 2006;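 active means activation above the mean of all tested compounds plus 3 SD, cut at about 49% in these data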
Each line names hits and unclear results; the compound was inactive in the other large screens.

CC(C)(C)c1cc(NC(=O)COC(=O)C2CC2)n(-c2ccccc2)n1	none
CC1(C)CC(=O)c2c(nn(-c3ccccc3)c2N)C1	none
c1ccc(Nc2c3c(nc4ncnn24)CCC3)cc1	D1 allo mod -4.81
COCc1cc(C)nc2sc(C(=O)Nc3nccs3)c(N)c12	SF1 activator 92.1
O=C(CSc1nnc(CN2CCCCCC2=O)n1-c1ccccn1)NCC(F)(F)F	D1 allo mod -3.34
CCOC(=O)CSc1nc2ccccc2c(=O)n1CCCCCC(=O)NCc1ccco1	JNK3 inh 23
Cc1cc(C)c2c(N)c(C(=O)Nc3nccs3)sc2n1	D1 allo mod -6.56
O=C(c1ccco1)N1CCN(/C(=N/S(=O)(=O)c2cccs2)c2ccccc2Cl)CC1	none
O=C(Cc1c(F)cccc1Cl)N1CCCC1	none
CCc1ccc(CCC(=O)Nc2nnc(CC)s2)o1	none
CC(=O)c1c(C)[nH]c(C(=O)NCCC2=CCCCC2)c1C	SF1 activator 84, RORA act 69
Nc1ccc(O)c(-c2nc3ccccc3s2)c1	none
CN(C)c1cc(-c2ccccc2)nc(N)n1	none (no result: D1 allo mod)
Cn1c(=O)c(=O)n(C)c2cc(S(=O)(=O)Nc3ccc4c(c3)OCCO4)ccc21	D1 allo mod -5.7
OCCSc1nncn1/N=C/c1c[nH]c2ccccc12	none
CC(CNS(=O)(=O)c1cc(Cl)ccc1Cl)CN(C)C (stereo not given)	none (no result: D1 allo mod)
COc1ccc(C2C3=C(CCCC3=O)Nc3nc(-c4cc(OC)c(OC)c(OC)c4)nn32)cc1OC (stereo not given)	D1 allo mod -3
COc1ccc(C(=O)Nc2ccc(C)cn2)c(OC)c1	D1 allo mod -9.49 (no result: JNK3 inh)
O=C(OCc1cc(=O)n2cc(Br)ccc2n1)C1COc2ccccc2O1 (stereo not given)	none
CN1CCN(S(=O)(=O)c2ccc(Sc3nnc(-c4cccs4)n3-c3ccccc3)nc2)CC1	D1 allo mod -4.1
CCN1C(=O)CC(c2ccco2)Sc2ccccc21 (stereo not given)	none (no result: D1 allo mod)
Cc1ccc(-n2c(SCC3CCCCO3)nnc2-c2ccco2)cc1 (stereo not given)	none
O=C(CCCOc1ccc(Cl)cc1Cl)N1CCN(c2ccccn2)CC1	none
Cc1c(-c2nc(N)nc(Nc3ccccc3)n2)oc2ccccc12	SF1 activator 161.7, JNK3 inh 18.5, RORA act 88.7
CCOC(=O)N1CCN(C(c2cccc(OC)c2)c2sc3nc(C)nn3c2O)CC1 (stereo not given)	D1 allo mod -6.79
COc1ccc(C)cc1NC(=O)c1nnn(CCc2ccccc2)c1N	none
O=C(Nc1cccc(-c2nc3ccccc3[nH]2)c1)c1cccc(NC(=O)c2ccco2)c1	JNK3 inh 19
COCCn1c(=O)c2c(nc3n2CCN3c2ccc(C)cc2)n(C)c1=O	none
Nc1nc2ccc(Oc3ccccc3)cc2s1	D1 allo mod -4.5
CCn1cc(C(=O)OCC(=O)Nc2ccc(S(=O)(=O)N3CCCC3)cc2)c(=O)c2ccc(C)nc21	none
O=C(Nc1ccc(N2CCCCC2)cc1)c1ccccc1	D1 allo mod -4.8
COc1ccc(-c2nnc3ccc(SCC(=O)N4CCN(c5ccccc5)CC4)nn23)cc1	none
CCOC(=O)c1cc2occc2n1CC(=O)N1CCCc2ccccc21	D1 allo mod 4.18
COC(=O)c1ccccc1NC(=O)NCc1cccnc1	JNK3 inh 24.5 (no result: D1 allo mod)
O=C(Cn1cc2c(n1)CCCC2)NCCCN1CCN(c2ccccc2F)CC1	D1 allo mod -3.1
CCOc1ccc(C(C)(C)C)cc1S(=O)(=O)N1CCOCC1	none
CCOc1ccc(N2C(=O)CC(n3nc(C)cc3C)C2=O)cc1 (stereo not given)	none
Cc1nnc(NC(=O)c2ccco2)s1	none
O=C(Nc1ccccc1N1CCOCC1)c1ccc2ccccc2n1	none
Cn1nnnc1SCC(=O)Nc1ccccc1N1CCOCC1	none
CN=Cc1sc2ccccc2c1O	none
c1ccc(-c2csc(-n3cnnn3)n2)cc1	none
CC(C)c1nnc(NC(=O)c2cccs2)s1	SF1 activator 104, RORA act 76
COc1cccc(NC(=O)C2CCCN(S(=O)(=O)c3ccc(-n4cnnn4)cc3)C2)c1 (stereo not given)	D1 allo mod -4.1
Cc1nn2c3c(cnc2c1-c1ccccc1)C(=O)CCC3	none
CCN(CC)c1ccc(-n2cc3c(=O)n(C)c(=O)n(C)c3c2)cc1	SF1 activator 55.5
CCOc1ccc2nc(N3CCOCC3)nc(C)c2c1	RORA act 51
CC1(C)NC(=O)N(c2ccccc2Cl)C1(C)NO (stereo not given)	none
Cn1cccc1-c1nc2ccc(NC(=O)c3cccs3)cc2[nH]1	none
CCOC(=O)CC(=O)CSc1ncnc2c1oc1ccccc12	JNK3 inh 42
Cc1nn(-c2ccc(F)cc2)c2sc(C(=O)OC3CCOC3=O)cc12 (stereo not given)	none
CCn1c(=S)sc2nc(C)sc21	D1 allo mod 13
Cc1nn2cc(-c3ccc(Cl)cc3)nc2s1	none (no result: D1 allo mod)
CCOc1ccc(N=C(NC#N)SCC(=O)NC2CC2)cc1	none (no result: HEK293 NFkB inh, D1 allo mod)
O=C(c1cc(-c2ccccc2)on1)N1CCCC1	SF1 activator 56.7
c1cncc(-c2csc(NCc3ccco3)n2)c1	none (no result: SF1 activator, HEK293 NFkB inh, JNK3 inh, RORA act)
CCCc1cc(C(=O)NCc2cccs2)no1	SF1 activator 50.1
COc1ccc(C(=O)OCCN2C(=O)c3ccccc3C2=O)cc1OC	D1 allo mod 5.69 (no result: SF1 activator, HEK293 NFkB inh, JNK3 inh, RORA act)
CN(C(=O)c1ccc2c(=O)n3c(nc2c1)CCCCC3)c1ccccc1	none
O=C(OCCN1CCOCC1)c1ccc2c(c1)OCCO2	none (no result: HEK293 NFkB inh, D1 allo mod)
O=C(Nc1nnc(COc2ccc(F)cc2)s1)c1cccs1	none
COc1ccc(Cn2c(C3CC3)nc3ccc(NC(=O)c4ccco4)cc3c2=O)cc1	SF1 activator 59.2
Cc1onc(-c2ccccc2Cl)c1-c1nc(-c2ccccn2)no1	none
O=C(Nc1ccc2nn(-c3ccccc3)nc2c1)c1cccs1	SF1 activator 70
CCC(=O)Nc1ccc2nc(C3CC3)n(Cc3ccccc3)c(=O)c2c1	SF1 activator 62.7
Cc1occc1-c1nc(-c2ccccn2)no1	none
